Experimental data as given in the EternaBench riboswitch data.

Test system: MS2 coat protein
Assay: apparent Kd, MS2 coat protein; higher = weaker binding; RNA-MaP array; FMN 200 µM where present
How it was run: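 The titrant was SNAP-549-labelled MS2 coat protein, run from 0.7 or 1.5 nM in doubling steps to 3 µM. It was applied to designs transcribed by stalled E. coli RNA polymerase on Illumina sequencing-chip clusters, without ligand first and then with constant ligand, in 100 mM Tris-HCl pH 7.5, 80 mM KCl, 4 mM MgCl2, BSA, DTT, yeast tRNA and Tween-20. The apparent Kd is the median of filtered per-cluster binding-curve fits, with green signal normalised to red-channel RNA signal and control-cluster median Fmax.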

[1] = designed as: OFF switch for flavin mononucleotide, no ligand
[2] = ligand present: flavin mononucleotide, designed as: OFF switch for flavin mononucleotide
[3] = designed as: ON switch for flavin mononucleotide, no ligand
[4] = ligand present: flavin mononucleotide, designed as: ON switch for flavin mononucleotide

Sequence	apparent Kd [1]	apparent Kd [2]	apparent Kd [3]	apparent Kd [4]
GGAAAUCAUGUAGGAUAUGCAUGGCGAAGCUACGCAGAAGGACAUGAGGAUCACCCAUGUUAUAGCGUCCGUGAAAGGAUGCAA	39.7 nM	120 nM	–	–
AGUUUUGUACAUGAGGAUCACCCAUGUUAAUAUGUGGUAGUCAGAAGGCAUUGUUAGAGUUUUAAUGAGGAUAUGAAUAUUCUG	–	–	38.3 nM	25 nM
AAUCGUAGAACGAUCACUACCAGUCAGGAUAUACAUGAGGAUCACCCAUGUCGUGUCGACAGCAUGUAGAAGGGACGGUUAUAU	27.1 nM	66 nM	–	–
GCUGUCGCAUGAGGAUAUGGUCAGCUUUGCUGACCAGAAGGCAUGUCAAUAGACAUGAGGAUCACCCAUGUAGUUUGGGCGGCU	–	–	985 nM	99.2 nM
GGUGCGUAUGUGAGGAUAUGCUGGUCCUUGGAUCCGCAGAAGGCACAUGAGGAUCACCCAUGUGGUGUCGUACC	299 nM	27.6 nM	–	–
GGAAUAAAUGCAGGAUAUACGUGGAAAGCUUUCAACAUGAGGAUCACCCAUGUAGAAGGGCAUCUCCCGACCGAAGCGGAUCUC	5.8 nM	6.27 nM	–	–
AUGUGGUGCGUAGGAUAUCAUUAAAGAAAACCCUGAGAAGGACGUGAGGACAUGAGGAUCACCCAUGUGGAUCACCCAUGUCAU	320 nM	285 nM	–	–
AGCUGUGGCCGAGGAUAUGCUACUUCAAUAACCGAAAUAUAAUCGGACAUGAGGAUCACCCAUGUAGAGAAGGCGGUCUCAGCA	14 nM	11 nM	–	–
CAGCGAUAGCUGAAUGGUACAUGGGAGGAUAUGGGUUGAACAUGAGGAUCACCCAUGUUAUAAUACUAGAAGGCCCAUGUACCU	–	–	16.6 nM	5.45 nM
GCUGGUCGAGGAUAUAUAUGACGUGCUUCGGCACGAAGAUCACAUGAGGAUCACCCAUGUAGAAGGUGACCAGC	53.8 nM	267 nM	–	–
UCUGGAGCAGGAUAUAUAUGACGUGCUUCGGCACGAAGAUCACAUGAGGAUCACCCAUGUAGAAGGGCUCCAGA	109 nM	946 nM	–	–
AGCUGUGGCCGAGGAUAUCUGUUUCAUAAAACCGAAAUAUAAUCGGACAUGAGGAUCACCCAUGUAGAGAAGGCGGUCUCAGCA	16.6 nM	14.9 nM	–	–
GGAGAGGAAACAUGAGGAUCACCCAUGUGAGUGGUCCGAAGAUAGGAUAUCCACACGAGAAGUGUGGAGAAGGAUCACCUCUCC	746 nM	571 nM	–	–
AUUAAACAUGAGGAUCACCCAUGUCAACAAAGUCGAGGAUAUGGGCAAAUAAAAUAAGUACCAGAAGGCGAAUAAU	–	–	113 nM	24.2 nM
GCGCUUAAACAGAAGGCCAAAUACAUGAGGAUCACCCAUGUCGAAUCAUGGAGGAUAUGUUAUUAAUUACACGCAGAUGAGCGC	–	–	124 nM	10.7 nM
CUUUUGUGAGGAUAUCAGUAGUAAAAAAAUAAAAUUACUACUGAGAAGGCACAUGAGGAUCACCCAUGUUCCUU	26.8 nM	31.6 nM	–	–
GUAGCAUUCUGAGGAUAUUCAUACCGGUAACGGACAUGAGGAUCACCCAUGUGGCGAAAGCCUUGGGAGAAGGCAGUAUGCUAC	–	–	171 nM	10 nM
AAUCCACAUGAGGAUCACCCAUGUGAGGAUAUGAUACUAUGUACUUCGGUACAUAGUAUCAGAAGGCAUAUGAA	25.3 nM	30.4 nM	–	–
CCACGUCACAUCUACAUGAGGAUCACCCAUGUCAAAAGACAUGAGGAUAUGCAUCCUAAUUGGAUGCAGAAGGCAUGGACGUGG	–	–	972 nM	69.7 nM
CUUAGUUUGUAGAAGGGUGACAUGAGGAUCACCCAUGUGCGUCUCCUGAAAGACCAGGGUACGCCACAGGAUAUACAAAGUAAG	–	–	42.7 nM	47.7 nM
CUUUUGUGAGGAUAUUAGUAGUAAAUAAUUAAAAUUACUACUGAGAAGGCACAUGAGGAUCACCCAUGUUCCUC	33.2 nM	344 nM	–	–
AAAAUCUAUUGAGGAUAUUCAUACACUACAUACGGAGAAGGCAAACAAUCAUGAGGACAUGAGGAUCACCCAUGUUGUGACCAU	–	–	23.4 nM	20 nM
CUCGUGUUAGGAUAUCGUGGCUGGGCUGGGACGUCCGAUGGCGAGAAGGGACAUGAGGAUCACCCAUGUAAAAC	28.6 nM	27.6 nM	–	–
AACUUCAGAGGAUAUACAUGAGUGAAAAAAGUCUGAUAACUACAUGAGGAUCACCCAUGUAGAAGGCUGUAGCA	29.1 nM	35.4 nM	–	–

Sequence	apparent Kd [1]	apparent Kd [2]	apparent Kd [3]	apparent Kd [4]
UUGGGAUGCAAGAAGGGUGACAUGAGGAUCACCCAUGUGUUGUGAAUUCUCGAGAUUUUAUGACCAUAGGAUAUUGCACCGAAC	–	–	28.5 nM	12.2 nM
UAGGUGUGAGGAUAUGGUAAAGAUAAAAUGAUGAAAGAACUCCAGAAGGCACAUGAGGAUCACCCAUGUAGAUG	29.2 nM	54.9 nM	–	–
GAGCUGACAAUAAAUAACUCAAAUACAUGAGGAUCACCCAUGUAGGAUAUGCAGUGGAAUACACUGCAGAAGGACAUAGUCAGC	13.4 nM	21.8 nM	–	–
AUCGUGCAGCUUUGCUGUACGCGUACAUGAGGAUCACCCAUGUAGGAUAUGGUACGCUUUGCGUGCUAGAAGGAUAUGGAGAGG	16.9 nM	21.1 nM	–	–
CAACAGUCAGGAUAUGCAAAAAAAAAAAAAAAAAAAAAAAAGCAGAAGGGACAUGAGGAUCACCCAUGUUGUCG	30 nM	16.7 nM	–	–
AUCAUGUCAGGAUAUCGUGCAGCUACCGAAAGGUAGCUGCACGAGAAGGGACAUGAGGAUCACCCAUGUAUGAA	221 nM	117 nM	–	–
GUCAGCUCGUGAGGAUAUACAUGUGCUGGAAACAGCACUAUUAAAUUCACAUGAGGAUCACCCAUGUAGAAGGCACGAGCUGAU	15.4 nM	19.1 nM	–	–
AAAGUGUGAAGCAGGGUGCUACAUGAGGAUCACCCAUGUCGGAGAAGGGCGCCGUUUCGCAUGGUGUAGGAUAUCUGGCGUGCA	116 nM	132 nM	–	–
AGCUAGUACCGAGGAUAUACAUACAUGAGGAUCACCCAUGUAUACAUGAAUUAAUGAGACUACAUGUAGAAGGCGGUACUAGCA	–	–	69.1 nM	16 nM
CUUUAGUGAGGAUAUCGGUAGUAAUACAAUAGUAUUACUACUGAGAAGGCACAUGAGGAUCACCCAUGUUCCUC	29.9 nM	233 nM	–	–
UUGGUUGUCGUAGGAUAUGUAGGAUAUUCCUACAUGAGGAUCACCCAUGUUCGCAUGGAAGAAGGACAGAAGGACGAUGACCAU	–	–	1290 nM	23.7 nM
UAGCCACAAGGAUAUACAUGAGGAUCACCCAUGUUUCCAGGAUGCCCUCUCAUGGGUUGUAGAAGGUGUCGGCG	15.8 nM	17.9 nM	–	–
AAUAAUAGCGAGGAUAUCGUAUCGGAAACGAUACGAGAAGGCGUAACAUGAGGAUCACCCAUGUUCCUCAAUAA	38 nM	313 nM	–	–
UGGAUGGUAUGAGGAUAUGCGCGCGAAACGCGCGCAGAAGGCGUGUCAAUAGACAUGAGGAUCACCCAUGUAUUAUCCAUCCAA	–	–	130 nM	12.3 nM
ACACGGAAGUCAGGAUAUGUAUCAGCACGAUUGUUACAUGAGGAUCACCCAUGUUUCACGGGCCAACAGAAGGGACAGGGUGGC	–	–	23.6 nM	7.82 nM
UUCCUCUUAACAUGAGGAUCACCCAUGUAUUAUUUGGUAAUUGAGGAUAUAUUUUUAAUGUUUAUAUAGAAGGCAAAUACAGUU	45.7 nM	49.3 nM	–	–
UGUGCGUCAGGAUAUUCUACUUAUUACAUGAGGAUCACCCAUGUGUAUGUACAAGGGUGUGAAGAAGGGACUUGUC	935 nM	305 nM	–	–
GAACCUAAGUCAGGAUAUGUCUAAGAAAACUGACAUGAGGAUCACCCAUGUGAAUGUAAAGCAUGGCAGAAGGGAUAUGGGUGG	–	–	171 nM	315 nM
UUCAGCGAUCAAGGAUAUCUAUAUUCAUGAGGACAUGAGGAUCACCCAUGUUGAUUACCCAUGAGGGAGAAGGUGGACAUGAGG	–	–	40.1 nM	23.5 nM
GUAGCUAUCGGAGGAUAUUCAUACCGCAAACGGACAUGAGGAUCACCCAUGUGGCGAAAGCAUUGGGAGAAGGCCGAUAGCUAC	–	–	22.5 nM	5.68 nM
UUUUUACGAGGAUAUCGUUUUUUUCACAUGAGGAUCACCCAUGUUGUUUAUGUUGCGUUGCGAGAAGGCGUUUGUU	27.4 nM	22.8 nM	–	–
UGUUGUAUUACAGGAUAUCUAGUAUUUUCAUUUAGAGAAGGGUAUUCACAUGAGGAUCACCCAUGUAUAUACGAGGAAGUUGUG	–	–	43.7 nM	45.4 nM
GUCUCGUCAGGAUAUGACGCUACAUUUUGUUUUUAGAAGAGUCAGAAGGGACAUGAGGAUCACCCAUGUGAUUC	329 nM	402 nM	–	–
AAUAACAGAGGAUAUACUAUUUUAUGUGUUUAUUGUUUUAAACAUGAGGAUCACCCAUGUAGAAGGCUGAGUAA	42.2 nM	59.8 nM	–	–
